Measured values from ChEMBL document CHEMBL3351278, “Pyridine-3-carboxamide-6-yl-ureas as novel inhibitors of bacterial DNA gyrase: structure based design, synthesis, SAR and antimicrobial activity” (Eur J Med Chem, 2014).
Values after ≈ are worked out from the molar mass of the structure shown.

Experiments:
Streptococcus pyogenes [1] = experiment: Antibacterial activity against Streptococcus pyogenes ATCC 51339 incubated for 24 hrs by broth microdilution method; assay type: functional; conditions: ATCC 51339, 24 h
Haemophilus influenzae = experiment: Antibacterial activity against Haemophilus influenzae ATCC 49247 incubated for 24 hrs by broth microdilution method; assay type: functional; conditions: ATCC 49247, 24 h
Enterococcus faecalis = experiment: Antibacterial activity against Enterococcus faecalis ATCC 29212 incubated for 24 hrs by broth microdilution method; assay type: functional; conditions: ATCC 29212, 24 h
Staphylococcus aureus [2] = experiment: Antibacterial activity against Staphylococcus aureus ATCC 29213 expressing GyrB T173N mutant incubated for 24 hrs by broth microdilution method; assay type: functional; conditions: ATCC 29213, 24 h
Streptococcus pyogenes [3] = experiment: Antibacterial activity against Streptococcus pyogenes ATCC 51339 expressing ParE A53S mutant incubated for 24 hrs by broth microdilution method; assay type: functional; conditions: ATCC 51339, 24 h
[4] = Retention time of the compound by HPLC method; assay type: physicochemical
DNA gyrase = DNA gyrase (Escherichia coli, UniProt P0AES4+P0AES6); experiment: Inhibition of Escherichia coli GyrB A2B2 subunits assessed reduction in DNA supercoiling activity by malachite green dye based by spectrophotometry; assay type: protein-complex assay
Summary of the method: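 Inhibition was measured as loss of ATPase activity of the E. coli GyrB enzyme and reported as IC50.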

Staphylococcus aureus [5] = experiment: Antibacterial activity against Staphylococcus aureus ATCC 29213 incubated for 24 hrs by broth microdilution method; assay type: functional; conditions: ATCC 29213, 24 h
[6] = system: Staphylococcus epidermidis; experiment: Antibacterial activity against Staphylococcus epidermidis ATCC 12228 incubated for 24 hrs by broth microdilution method; assay type: functional; conditions: ATCC 12228, 24 h
Staphylococcus aureus [7] = experiment: Antibacterial activity against Staphylococcus aureus ATCC 29213 expressing GyrB T173N and ParE T167N mutant incubated for 24 hrs by broth microdilution method; assay type: functional; conditions: ATCC 29213, 24 h
Escherichia coli [8] = experiment: Antibacterial activity against Escherichia coli ATCC 25922 incubated for 24 hrs by broth microdilution method; assay type: functional; conditions: ATCC 25922, 24 h
Streptococcus pneumoniae = experiment: Antibacterial activity against Streptococcus pneumoniae ATCC 49616 incubated for 24 hrs by broth microdilution method; assay type: functional; conditions: ATCC 49616, 24 h
Escherichia coli [9] = experiment: Antibacterial activity against Escherichia coli N43 expressing efflux pump mutant incubated for 24 hrs by broth microdilution method; assay type: functional; conditions: N43, 24 h

MIC (Streptococcus pyogenes [1]) [mg/L] | MIC (Haemophilus influenzae) [mg/L] | MIC (Enterococcus faecalis) [mg/L] | Retention_time [4] [min] | IC50 (DNA gyrase) [µM] | MIC (Staphylococcus aureus [5]) [mg/L] | Structure (SMILES) | MIC (Staphylococcus aureus [2]) [mg/L] | MIC (Streptococcus pyogenes [3]) [mg/L] | MIC [6] [mg/L] | MIC (Staphylococcus aureus [7]) [mg/L] | MIC (Escherichia coli [8]) [mg/L] | MIC (Streptococcus pneumoniae) [mg/L] | MIC (Escherichia coli [9]) [mg/L]
8 (≈ 20.5 µM) | > 64 | 2 (≈ 5.12 µM) | 1.3 | 4.81 | > 64 | CCNC(=O)Nc1cc(NCc2cccnc2)c(C(=O)Nc2ccccc2)cn1 | – | – | – | – | – | – | –
> 64 | > 64 | > 64 | 1.64 | 8.4 | > 64 | CCNC(=O)Nc1ccc(C(=O)Nc2ccc3c(C)cc(=O)oc3c2)cn1 | – | – | – | – | – | – | –
8 (≈ 20.4 µM) | > 64 | 8 (≈ 20.4 µM) | 1.23 | 0.66 | > 64 | CCNC(=O)Nc1cc(NCc2cccnc2)c(C(=O)Nc2cccnc2)cn1 | – | – | – | – | – | – | –
> 64 | > 64 | 64 (≈ 170 µM) | 1.51 | 7.27 | > 64 | CCNC(=O)Nc1cc(-c2cccnc2)c(C(=O)Nc2cccc(C)c2)cn1 | – | – | – | – | – | – | –
> 64 | > 64 | > 64 | 1.77 | 7.5 | > 64 | CCNC(=O)Nc1ccc(C(=O)Nc2cc(Cl)ccc2C)cn1 | – | – | – | – | – | – | –
> 64 | > 64 | > 64 | 1.7 | 2.12 | > 64 | CCNC(=O)Nc1cc(NC2CCCCC2)c(C(=O)Nc2cccc(C)c2)cn1 | – | – | – | – | – | – | –
> 64 | > 64 | > 64 | 1.18 | 33.2 | > 64 | CCNC(=O)Nc1cc(N2CCN(C)CC2)c(C(=O)Nc2nccs2)cn1 | – | – | – | – | – | – | –
> 64 | > 64 | > 64 | 1.24 | 5.3 | > 64 | CCNC(=O)Nc1ccc(C(=O)Nc2ccnc(C)c2)cn1 | – | – | – | – | – | – | –
32 (≈ 112 µM) | > 256 | 256 (≈ 897 µM) | 1.25 | 6 | > 256 | CCNC(=O)Nc1ccc(C(=O)Nc2cccnc2)cn1 | – | – | – | – | – | – | –
> 64 | > 64 | > 64 | 1.26 | 18 | > 64 | CCNC(=O)Nc1cc(N2CCN(C)CC2)c(C(=O)Nc2cccc(C)c2)cn1 | – | – | – | – | – | – | –
– | – | < 0.25 | – | < 0.75 | – | CCNC(=O)Nc1nc2cc(-c3cccnc3)cc(-c3ccccn3)c2s1 | – | – | – | – | – | – | –
> 64 | > 64 | > 64 | 1.51 | 0.098 | > 64 | CCNC(=O)Nc1cc(Nc2cccc(C)c2)c(C(=O)Nc2nccs2)cn1 | – | – | – | – | – | – | –
> 64 | > 64 | > 64 | 1.43 | 0.96 | > 64 | CCNC(=O)Nc1ccc(C(=O)Nc2ncc(C(=O)O)s2)cn1 | – | – | – | – | – | – | –
1 (≈ 2.56 µM) | > 64 | 0.5 (≈ 1.28 µM) | 1.24 | 2 | > 16 | CCNC(=O)Nc1cc(Nc2ccccc2)c(C(=O)NCc2cccnc2)cn1 | – | – | – | – | – | – | –
> 16 | > 64 | > 16 | 1.93 | 4.9 | > 16 | CCNC(=O)Nc1cc(Oc2ccccc2)c(C(=O)Nc2ccccc2)cn1 | – | – | – | – | – | – | –
64 (≈ 162 µM) | > 64 | 64 (≈ 162 µM) | 1.6 | 3.02 | > 64 | CCNC(=O)Nc1cc(-c2cccnc2)c(C(=O)Nc2cccc(Cl)c2)cn1 | – | – | – | – | – | – | –

The next lines start with the compound.

Structure (SMILES) | MIC (Streptococcus pyogenes [1]) [mg/L] | MIC (Haemophilus influenzae) [mg/L] | MIC (Enterococcus faecalis) [mg/L] | Retention_time [4] [min] | IC50 (DNA gyrase) [µM] | MIC (Staphylococcus aureus [5]) [mg/L] | MIC (Staphylococcus aureus [2]) [mg/L] | MIC (Streptococcus pyogenes [3]) [mg/L] | MIC [6] [mg/L] | MIC (Staphylococcus aureus [7]) [mg/L] | MIC (Escherichia coli [8]) [mg/L] | MIC (Streptococcus pneumoniae) [mg/L] | MIC (Escherichia coli [9]) [mg/L]
CCNC(=O)Nc1ccc(C(=O)Nc2cccc(C)c2)cn1 | 32 (≈ 107 µM) | > 64 | 32 (≈ 107 µM) | 1.76 | 3.4 | 32 (≈ 107 µM) | > 64 | > 64 | – | – | – | – | –
CCNC(=O)Nc1cc(N2CCN(C)CC2)c(C(=O)Nc2cccnc2)cn1 | > 64 | > 64 | > 64 | 0.27 | 5.66 | > 64 | – | – | – | – | – | – | –
CCNC(=O)Nc1ccc(C(=O)Nc2ccc(OC)c(OC)c2)cn1 | 32 (≈ 92.9 µM) | > 64 | 32 (≈ 92.9 µM) | 1.59 | 6.2 | > 64 | – | > 64 | – | – | – | – | –
CCNC(=O)Nc1ccc(C(=O)Nc2nccs2)cn1 | > 64 | > 64 | > 64 | 1.52 | 0.42 | > 64 | – | – | – | – | – | – | –
CCNC(=O)Nc1ccc(C(=O)Nc2cccc(C#N)c2)cn1 | 32 (≈ 103 µM) | > 64 | > 64 | 1.69 | 3.8 | > 64 | – | – | – | – | – | – | –
CCNC(=O)Nc1ccc(C(=O)Nc2cccc(F)c2)cn1 | 32 (≈ 106 µM) | > 64 | 32 (≈ 106 µM) | 1.74 | 3 | 32 (≈ 106 µM) | > 64 | > 64 | – | – | – | – | –
CCNC(=O)Nc1cc(Nc2cccc(C)c2)c(C(=O)Nc2cccc(C)c2)cn1 | 32 (≈ 79.3 µM) | > 64 | 0.5 (≈ 1.24 µM) | 1.75 | 0.099 | 1 (≈ 2.48 µM) | – | – | – | – | – | – | –
CCNC(=O)Nc1ccc(C(=O)Nc2cccc(Cl)c2)cn1 | 16 (≈ 50.2 µM) | > 64 | 16 (≈ 50.2 µM) | 1.84 | 1.6 | 16 (≈ 50.2 µM) | > 64 | > 64 | – | – | – | – | –
CCNC(=O)Nc1cc(-n2ccnc2)c(C(=O)Nc2cccc(Cl)c2)cn1 | 64 (≈ 166 µM) | > 64 | 32 (≈ 83.2 µM) | 1.44 | 0.55 | > 64 | – | – | – | – | – | – | –
CCNC(=O)Nc1ccc(C(=O)Nc2ccccc2)cn1 | > 16 | > 16 | > 16 | 1.69 | 7.7 | > 64 | – | – | – | – | – | – | –
CCNC(=O)Nc1ccc(C(=O)Nc2cccc(CC)c2)cn1 | > 256 | > 256 | > 256 | 1.84 | 40.4 | > 256 | – | – | – | – | – | – | –
CCNC(=O)Nc1cc(Nc2cccnc2)c(C(=O)Nc2cccnc2)cn1 | 1 (≈ 2.65 µM) | > 64 | 0.5 (≈ 1.32 µM) | 1.38 | 0.093 | 8 (≈ 21.2 µM) | – | – | – | – | – | – | –
CCNC(=O)Nc1cc(-c2cccnc2)c(C(=O)Nc2nccs2)cn1 | 64 (≈ 174 µM) | > 64 | 64 (≈ 174 µM) | 1.36 | 0.56 | > 64 | – | – | – | – | – | – | –
CCNC(=O)Nc1ccc(C(=O)Nc2cccc(C(N)=O)c2)cn1 | > 256 | > 256 | > 256 | 1.44 | 24.5 | > 256 | – | – | – | – | – | – | –
CCNC(=O)Nc1cc(Nc2ccccc2)c(C(=O)Nc2cccc(Cl)c2)cn1 | 4 (≈ 9.76 µM) | > 64 | 0.125 (≈ 0.305 µM) | 1.71 | 0.15 | 0.5 (≈ 1.22 µM) | 1 (≈ 2.44 µM) | 32 (≈ 78.1 µM) | 0.5 (≈ 1.22 µM) | > 64 | > 64 | 1 (≈ 2.44 µM) | > 64
CCNC(=O)Nc1ccc(C(=O)Nc2ccccc2Cl)cn1 | > 64 | > 64 | > 64 | 1.7 | 2.1 | > 64 | – | – | – | – | – | – | –
CCNC(=O)Nc1cc(-c2ccccc2)c(C(=O)Nc2cccc(Cl)c2)cn1 | > 64 | > 64 | 4 (≈ 10.1 µM) | 1.88 | 0.81 | > 64 | – | – | – | – | – | – | –
CCNC(=O)Nc1ccc(C(=O)Nc2ccc(Cl)cc2)cn1 | > 64 | > 64 | > 64 | 1.83 | 3.3 | > 64 | – | – | – | – | – | – | –
CCNC(=O)Nc1ccc(C(=O)Nc2ccncc2)cn1 | 64 (≈ 224 µM) | > 64 | 64 (≈ 224 µM) | 1.19 | 3.5 | > 64 | – | – | – | – | – | – | –
CCNC(=O)Nc1ccc(C(=O)Nc2cc(C(=O)OC)ccn2)cn1 | > 64 | > 64 | > 64 | 1.66 | 14 | > 64 | – | – | – | – | – | – | –
CCNC(=O)Nc1cc(Nc2ccccc2)c(C(=O)Nc2ccc(-n3cncn3)nc2)cn1 | > 16 | > 64 | 0.25 (≈ 0.564 µM) | 1.54 | 0.15 | > 16 | – | – | – | – | – | – | –
CCNC(=O)Nc1cc(N2CCN(C)CC2)c(C(=O)Nc2cccc(Cl)c2)cn1 | > 64 | > 64 | > 64 | 1.36 | 5.14 | > 64 | – | – | – | – | – | – | –
CCNC(=O)Nc1ccc(C(=O)NC2CCCCC2)cn1 | > 64 | > 64 | > 64 | 1.67 | 23.1 | > 64 | – | – | – | – | – | – | –
CCNC(=O)Nc1cc(-c2cccnc2)c(C(=O)Nc2cccnc2)cn1 | 64 (≈ 177 µM) | > 64 | 64 (≈ 177 µM) | 1.12 | 1.13 | > 64 | – | – | – | – | – | – | –
